Bioassay records: PubChem BioAssay, several laboratories
The list is not random: actives were taken first. Their share in the collection is about 5.4%.
Cav3 T inh: Cav3.2 calcium influx blockers – cell-based, Fluo-4 calcium fluorescence, FDSS, MLSMR library, primary screen; B-score at 10 µM; Voltage-dependent T-type calcium channel subunit alpha-1H (Homo sapiens), O95180; 100,000 tested, 4% active; Cav3.2-expressing cells; active compounds read low; AID 449739, 2010;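 active = single-dose well whose peak fluorescence ratio is a statistical outlier from its plate by either plate-standardised score or position-corrected B-score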
hDAT+cocaine: changed hDAT dopamine uptake under cocaine IC80, either direction, primary screen, cocaine antagonist project, cell-based, LLC-PK1 hDAT, [14C]-dopamine uptake, MLSMR. Sodium-dependent dopamine transporter (Homo sapiens), Q01959. AID 449768, 2010. 110,000 tested, 1.3% active. B-score at 10 µM. LLC-PK1 hDAT cells, [14C]-dopamine uptake with cocaine IC80; actives deviate in either direction;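 active = Z score or B-score, a plate-position-corrected score, falls beyond the plate's 99.7% confidence bounds, in either direction; inactive = both scores lie inside the 99.7% bounds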
EphB4 antag: EphB4-ephrin-B2 interaction antagonists, primary screen, biochemical, TNYL-RAW peptide probe, fluorescence polarization | inhibition, % at 7 µM | EphB4 LBD / TNYL-RAW-Alexa532 peptide | Ephrin type-B receptor 4 (Homo sapiens), P54760 | 97,000 tested, 0.15% active | AID 720, 2007;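 active = inhibition above the screen-wide mean inhibition plus 3 SD, cut at about 15% in these data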
HIV Rev-RRE inh: HIV-1 Rev-RRE binding inhibitors, primary screen, biochemical, FRET, protein-RNA interaction; inhibition, % at 8 µM; AID 704, 2007; P05866; 97,000 tested, 0.79% active; Rev peptide-RRE RNA binding;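 active = inhibition above the screen-wide mean plus 3 SD, cut at about 35% in these data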
Target sequence (P05866 whole entry, looked up): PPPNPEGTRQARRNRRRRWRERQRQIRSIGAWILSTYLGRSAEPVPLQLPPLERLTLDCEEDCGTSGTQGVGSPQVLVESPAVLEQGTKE
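Assay system: Labelled RRE RNA duplex and labelled Rev peptide | Times: 5 min preincubation and 15 min binding, 25 °C | Detection: FRET, ex 480 nm, em 540 and 671 nm | Evaluation: % inhibition of FRET ratio versus controls | Benchmarks: DMSO wells as 0% and neomycin B wells as 100% inhibition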
Numbers stand for hits; – = inactive; · = no result shown; [ ] = remark or other dose.

SMILES | Cav3 T inh | hDAT+cocaine | EphB4 antag | HIV Rev-RRE inh
CC/C(=C\C=C\[C@@H]1C=C[C@@H]2CCC[C@H]2[C@@H]1C(=O)c1ccc[nH]1)[C@@H]1O[C@@H]([C@@H](C)C(=O)O)CC[C@@H]1C | -8.5 | -4 | – | –
O=c1cc(C(F)(F)F)c2cc3c4c(c2o1)CCCN4CCC3 | -7.8 | – | – | 132[fluorescence artefact?]
O=C(Cn1ncc2c3ccccc3n(Cc3ccccc3)c2c1=O)N1CCC2(CC1)OCCO2 | -11 | – | · | ·
CCOP(=O)(C#CC(C)(C)C)C(O)(c1ccccc1)C(F)(F)F (stereo not drawn) | -5.6 | – | – | –
C/C=C(\C)C(=O)OC1C(C)=C2C(C1OC(=O)CCCCC)C(C)(OC(C)=O)CC(OC(=O)CCC)C1(O)C2OC(=O)C1(C)O (stereo not drawn) | 4.3 | – | · | ·
CC[C@H]1CN2CC[C@@]3(C(=O)Nc4ccccc43)[C@@H]2C[C@@H]1/C(=C\OC)C(=O)OC | – | – | · | ·
COC(=O)C(O)(c1ccc2c(c1)CCCN2)C(F)(F)F (stereo not drawn) | – | – | · | ·
CN1CC[C@@H](c2ccc(F)cc2)[C@H](COc2ccc3c(c2)OCO3)C1 | – | – | · | ·
COc1ccc(C2=NCC(=O)N(CC(=O)NCc3ccco3)c3sc4c(c32)CCCC4)cc1 | – | – | – | –
O=C1NC(=O)C2(Cc3ccccc3N3CCCC32)C(=O)N1c1cccc(Cl)c1 (stereo not drawn) | – | – | · | ·
O=c1cccc2n1CC1CC2CN(Cc2c(Cl)cccc2Cl)C1 (stereo not drawn) | – | – | · | ·
Cc1ccc2c(c1)C1CN(C)CCC1N2C(=O)COc1ccc(S(=O)(=O)N2CCOCC2)cc1 (stereo not drawn) | – | – | – | –
Cc1cc(C=C2C(=O)N(C)C(=S)N(C)C2=O)c(C)n1C1CCCC1 | – | – | – | –
Cc1ccc(N2C(=O)NC(=O)C3(Cc4ccccc4N4CCN(c5ccccc5)CC43)C2=O)cc1 (stereo not drawn) | -6.8 | – | – | –
Cc1nc2cc(-c3ccc(Cl)cc3)nn2c(C)c1CCC(=O)N1CCC2(CC1)OCCO2 | · | · | – | –
CN1C(=O)C(=Cc2ccc(N3CCCCCC3)o2)C(=O)N(C)C1=S | -7.1 | – | – | 124[fluorescence artefact?]
O=C(c1ccco1)c1cn(Cc2ccccc2Cl)c2ccccc12 | -6 | – | – | –
Oc1cccc2nc3ccccc3nc12 | – | – | · | ·
CC(=O)N1N=C2C3CCN(CC3)C2C1c1ccccc1 (stereo not drawn) | -3.9 | – | – | –
CC(C)C(=O)c1cn(Cc2ccc(C#N)cc2)c2ccccc12 | -5.6 | – | – | –
CN1CCc2nc(N)c(C#N)c(-c3ccccc3)c2C1 | · | – | – | 46
CC(C)(C)P(=O)(c1ccncc1)N1CCCC1 (stereo not drawn) | – | 6.2 | – | –
Cc1c2cnn(CC(=O)N3CCC4(CC3)OCCO4)c(=O)c2c(C)n1Cc1ccc(F)cc1 | – | – | · | ·
CP(=O)(O)CCCN | – | – | – | –
CC(C)(O)[C@@H]1[C@H]2OC(=O)[C@@H]1[C@]1(O)C[C@H]3O[C@]34C(=O)O[C@H]2[C@]14C (tested in a mixture with another compound) | · | – | · | ·
SMILES | Cav3 T inh | hDAT+cocaine | EphB4 antag | HIV Rev-RRE inh
Cc1cccc(C2=NCC(=O)N(CC(=O)NCc3ccco3)c3sc4c(c32)CCCC4)c1 | -3.9 | – | – | –
CC#CP(=O)(OCC)C(O)(c1ccccc1)C(F)(F)F (stereo not drawn) | – | – | – | –
CC(C)(C)c1ccc(S(=O)(=O)N2CC3CC(C2)c2cccc(=O)n2C3)cc1 (stereo not drawn) | – | 2.4 | – | –
CCN(CCCl)Cc1ccccc1Br | -5.1 | – | · | ·
O=C1CN(C(=O)CN2CCCCC2)C(c2ccccc2)c2cc(Br)ccc2N1 (stereo not drawn) | – | – | 16 | –
CN(C)C(=S)SSC(=S)N(C)C | – | – | · | ·
N#Cc1ccccc1Cn1cc(C(=O)c2ccco2)c2ccccc21 | -6.1 | – | – | –
O=c1[nH]c2c(c(=O)n1C1CCCCC1)CCC2 | – | – | – | –
O=C(Cn1ncc2c3ccccc3n(Cc3ccccc3F)c2c1=O)N1CCC2(CC1)OCCO2 | -8.6 | – | · | ·
CC1(C)COC(Nc2cccc(Cl)c2)=N1 | – | – | – | –
CC(=O)O[C@@H]1/C=C/[C@](C)(O)C[C@@H](C)C/C=C/[C@H]2[C@@H]3O[C@]3(C)[C@@H](C)[C@H]3[C@H](Cc4ccccc4)NC(=O)[C@@]312 | – | – | · | ·
C=C(C)CN1CC[C@]23c4c5ccc(O)c4O[C@H]2c2[nH]c4ccccc4c2C[C@@]3(O)C1C5 | – | – | · | ·
CNCC(=O)c1ccccc1 | – | – | · | ·
C=C(COC(=O)CCC(=O)O)CC1CC(O)[C@]2(C)OC3CC4OC5C[C@]6(C)O[C@]7(C)CCC8OC9C[C@]%10(C)OC%11C(C)=CC(=O)OC%11CC%10OC9C[C@@H](C)C8OC7CC6O[C@]5(C)C/C=C\C4OC3CC2O1 (stereo partly drawn) | – | – | · | ·
CCC(=O)c1cn(Cc2ccccc2C#N)c2ccccc12 | – | – | – | –
CC(=O)N(C)CC#CCN1CCC(O)CC1 | – | – | · | ·
Cc1cc2c(C(F)(F)F)cc(=O)oc2c2c1NCCC2 | -8.3 | – | – | 130[fluorescence artefact?]
COC[C@]12CN(C)C3C4[C@H](OC)[C@H]1C3([C@@H](OC)C[C@H]2O)[C@@H]1C[C@@]2(O)[C@H](OC(=O)c3ccccc3)[C@@H]1[C@]4(OC(C)=O)[C@@H](O)[C@@H]2OC | – | – | · | ·
CS(=O)(=O)c1ccc(C2=C(c3ccccc3)C(=O)OC2)cc1 | – | – | · | ·
